Data on nine compounds can be found in ChEMBL document CHEMBL1121883, “1-(Naphthylalkyl)-1H-imidazole derivatives, a new class of anticonvulsant agents” (J Med Chem, 1981).

Where “and” joins values, the source holds several entries; their conditions need not be identical. Identical values can stand only once. A value given as a limit tells only on which side of the number the result lay.

Data set [1] concerns Mus musculus. Nature of the data set: Dose causing a neurological deficit in 50% of mice after ip administration. In kind it is functional. In outline: (§1)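 Traction test in male Hilltop ICR-derived mice (19-30 g, groups of 8-10) just before electroshock, 15 min after ip or 30 min after oral dosing. Mice placed on a 16-gauge, 65-cm copper wire 40 cm above the table; deficit scored as failure to stay on for 10 s. ND50 with 95% limits by Litchfield-Wilcoxon.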

For data set [2], the system named is Mus musculus. Nature of the data set: compound was evaluated for anticonvulsant activity by maximal electroshock assay(MES) in mice after ip administration. In kind it is functional. In outline: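 Male Hilltop ICR-derived mice, 19-30 g, groups of 8-10, given compound or aqueous vehicle […] before transcorneal electroshock (50 mA, 60 Hz, 0.2 s). Shock delivered after the traction test. ED50 with 95% confidence limits estimated from quantal data by Litchfield-Wilcoxon.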

Data set [3] deals with Mus musculus. As to the kind of experiment: Dose of compound causing a neurological deficit in 50% of mice after ip administration; 20-35. It counts as functional. In outline: as §1
Data set [4] relates to Mus musculus. As to the kind of experiment: Protective index defined as ND50 (p.o.) divided by MES ED50(op). In kind it is functional. In short, it runs like this:
(§2)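 Ratio of ND50 from the wire traction test to MES ED50, both measured by the same route (ip or oral) in the same animals. Quantal dose-response data for each were evaluated by Litchfield-Wilcoxon.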

Data set [5] concerns Mus musculus. Nature of the data set: Dose causing a neurological deficit in 50% of mice following p.o. administration. In kind it is functional. In outline: as §1
Data set [6] has as its system Mus musculus. As to the kind of experiment: Compound was evaluated for anticonvulsant activity by maximal electroshock assay(MES) in mice after po administration; 34-89. In kind it is functional. In short, it runs like this: (§3)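 Male Hilltop ICR-derived mice (19-30 g), groups of 8-10, given compound or aqueous vehicle orally. The transcorneal 60-Hz shock (50 mA, 0.2 s) followed a 30 min pretreatment and a wire-hang neurological check (10 s). ED50 and 95% confidence limits were obtained from quantal data by the Litchfield-Wilcoxon method.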

Data set [7] concerns Mus musculus. Nature of the data set: Protective index is defined as ND50 (i.p.) divided by MES ED50(i.p.). In kind it is functional. In short, it runs like this: as §2
The test system of data set [8] is Mus musculus. As to the kind of experiment: Compound was evaluated for anticonvulsant activity by maximal electroshock assay(MES) in mice after ip administration; 18-28. In kind it is functional. In outline: (§4)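 Male Hilltop ICR-derived mice (19-30 g), groups of 8-10, dosed ip with compound or aqueous vehicle. After 15 min pretreatment, a transcorneal 60-Hz, 50 mA shock was given for 0.2 s. Just before the shock, each mouse was tested on a horizontal wire (10 s). Quantal data were analysed by Litchfield-Wilcoxon to give ED50 with 95% confidence limits.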
In general terms: In the maximal electroshock model the usual endpoint is tonic extension of the hind limbs.

For data set [9], the system named is Mus musculus. Nature of the data set: Dose of compound causing a neurological deficit in 50% of mice after ip administration; 71-111. It counts as functional. In short, it runs like this: as §1
Data set [10] relates to Mus musculus. Nature of the data set: Dose of compound causing a neurological deficit in 50% of mice after ip administration; 71-93. In kind it is functional. In outline:
as §1

The subject of data set [11] is Mus musculus. Nature of the data set: Compound was evaluated for anticonvulsant activity by maximal electroshock assay(MES) in mice after ip administration; 38-55. It counts as functional. In outline: as §4
Data set [12] has as its system Rattus norvegicus. Nature of the data set: Dose of compound causing a neurological deficit in 50% of rat after po administration. It counts as functional. In outline:
(§5)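 Rats (Simonsen Sprague-Dawley-derived, 80-110 g, groups of 8-10) placed on a suspended 16-gauge, 65-cm copper wire just before electroshock. Deficit scored as inability to remain for 8 s. Pretreatment was 15 min ip or 30 min oral. Quantal data analysed by Litchfield-Wilcoxon to give ND50 with 95% limits.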

Data set [13] concerns Rattus norvegicus. Nature of the data set: Compound was evaluated for anticonvulsant activity by maximal electroshock assay(MES) in rat after po administration; 31-105. In kind it is functional. In outline: (§6)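 Male Simonsen Sprague-Dawley-derived rats, 80-110 g, groups of 8-10, dosed with compound or aqueous vehicle; pretreatment 15 min after ip or 30 min after oral dosing. Transcorneal electroshock, 150 mA, 60 Hz, 0.2 s, given after the wire test. ED50 with 95% confidence limits from quantal data by Litchfield-Wilcoxon.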

Data set [14] relates to Mus musculus. Nature of the data set: Compound was evaluated for anticonvulsant activity by maximal electroshock assay(MES) in mice after ip administration; 18-25. It counts as functional. In outline:
as §4

The test system of data set [15] is Mus musculus. As to the kind of experiment: Dose of compound causing a neurological deficit in 50% of mice after ip administration; 53-96. It counts as functional. In outline:
as §1

Data set [16] deals with Mus musculus. Nature of the data set: Compound was evaluated for anticonvulsant activity by maximal electroshock assay(MES) in mice after po administration; 55-105. It counts as functional. In outline:
as §3

Data set [17] deals with Mus musculus. As to the kind of experiment: Compound was evaluated for anticonvulsant activity by maximal electroshock assay(MES) in mice after po administration. It counts as functional. In short, it runs like this:
as §3

Data set [18] can be described thus: (§7) Lethal dose was measured in mice after ip administration. It counts as toxicity, organism-based. The following applies: mouse, in vivo. In outline:
(§8)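 Male Simonsen ICR-derived mice (16-24 g), groups of three, given compound ip in increasing doses within a behavioral screen. Deaths counted on day 5, and LD50 estimated from 5-day survival. Quantal data analysed by the Litchfield-Wilcoxon method.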

In data set [19] the test system is Mus musculus. As to the kind of experiment: Compound was evaluated for anticonvulsant activity by maximal electroshock assay(MES) in mice after ip administration; 20-42. It counts as functional. In outline: as §4
Data set [20] deals with Mus musculus. As to the kind of experiment: Compound was evaluated for anticonvulsant activity by maximal electroshock assay(MES) in mice after po administration; 60-147. In kind it is functional. In short, it runs like this:
as §3

Data set [21] concerns Rattus norvegicus. Nature of the data set: Compound was evaluated for anticonvulsant activity by maximal electroshock assay(MES) in rat after po administration. It counts as functional. In outline: as §6
Data set [22] deals with Rattus norvegicus. As to the kind of experiment: Dose of compound causing a neurological deficit in 50% of rat after ip administration. It counts as functional. In short, it runs like this: as §5
In data set [23] the test system is Mus musculus. The data set is described as §7. In kind it is functional. In short, it runs like this: as §8
Data set [24] relates to Rattus norvegicus. As to the kind of experiment: Compound was evaluated for anticonvulsant activity by maximal electroshock assay(MES) in rat after ip administration; 2.9-19. In kind it is functional.
Data set [25] concerns Mus musculus. Nature of the data set: Compound was evaluated for anticonvulsant activity by maximal electroshock assay(MES) in mice after ip administration; 8-19. It counts as functional. In outline: as §4
Data set [26] deals with Mus musculus. Nature of the data set: Compound was evaluated for anticonvulsant activity by maximal electroshock assay(MES) in mice after ip administration; 62-102. In kind it is functional. In short, it runs like this: as §4
Data set [27] deals with Mus musculus. Nature of the data set: Dose of compound causing a neurological deficit in 50% of mice after ip administration; 13-115. In kind it is functional. In outline:
as §1

In data set [28] the test system is Rattus norvegicus. Nature of the data set: Compound was evaluated for anticonvulsant activity by maximal electroshock assay(MES) in rat after po administration; 11-42. It counts as functional. In short, it runs like this: as §6
In data set [29] the test system is Mus musculus. As to the kind of experiment: Compound was evaluated for anticonvulsant activity by maximal electroshock assay(MES) in mice after po administration; 16-32. In kind it is functional. In outline: as §3
In data set [30] the test system is Rattus norvegicus. Nature of the data set: Dose of compound causing a neurological deficit in 50% of rat after ip administration; 26-92. In kind it is functional. In outline: as §5
The subject of data set [31] is Rattus norvegicus. Nature of the data set: Compound was evaluated for anticonvulsant activity by maximal electroshock assay(MES) in rat after ip administration; 5.3-12. It counts as functional. In short, it runs like this: as §6

Usually ED50 stands for the dose at which the effect has come halfway, by size or by number of responders. A low value points to an effect at a small dose. Take `COC(Cn1ccnc1)(OC)c1ccc2ccccc2c1`: the ND50 in data set [1] was over 40 mg/kg. Also, the ED50 in [2] was over 40 mg/kg.
Take `CC1CCOC(Cn2ccnc2)(c2ccc3ccccc3c2)O1` (stereo not drawn): the results for the ND50 in data set [3] and in data set [5] were 26 mg/kg and over 100 mg/kg, respectively. In addition, the PI in data set [4] is reported as over 1.8; in [7], 1.4. This compound also registered an ED50 in data set [6] of 56 mg/kg.
In data set [8], `CCC(=O)OC(Cn1ccnc1)c1ccc2ccccc2c1.Cl` (stereo not drawn) returned an ED50 of 23 mg/kg. In addition, the PI in data set [7] turned out to be 3.6. This compound yielded an ND50 in [9] of 83 mg/kg.
In the case of `Cl.Clc1ccc(OC(Cn2ccnc2)c2ccc3ccccc3c2)cc1` (stereo not drawn), the ND50 in data set [10] came out at 82 mg/kg. Besides, the PI in data set [7] is reported as 1.8. The same compound showed an ED50 in data set [11] of 46 mg/kg.
As for `Cc1ccc2cccc(C(=O)Cn3ccnc3)c2c1.Cl`, the results for the ND50 in data set [12], in [5] and in data set [15] were over 100 mg/kg, over 300 mg/kg and 73 mg/kg, respectively. Further, the ED50 stood at 52 mg/kg in data set [13], 22 mg/kg in data set [14] and 74 mg/kg in [16]. For the same compound, the PI in data set [4] is >4.1 and >1.9; in data set [7], 3.3.
For orientation: LD50 means the dose at which mortality reaches 50%. A higher LD50 goes with lower toxicity. As for `COc1ccc2cc(C(=O)Cn3ccnc3)ccc2c1.Cl`, the ND50 in [5] and in data set [1] was over 100 mg/kg throughout. Further, the ED50 in [17] was over 100 mg/kg; in [19], 31 mg/kg. In addition, in data set [18], the LD50 is over 100 mg/kg. The compound further displayed a PI in data set [7] of over 3.3.
As to `Br.CCc1ccc2cc(C(=O)Cn3ccnc3)ccc2c1`, the ED50 in [20] is 84 mg/kg; in [21] it was over 30 mg/kg; in data set [24] it was 5.5 mg/kg; in data set [25], 12 mg/kg. Moreover, the values for the PI in data set [4] and in [7] were over 1.2 and over 8.1, respectively. The ND50 in data set [5], in data set [22] and in data set [1] was over 100 mg/kg each time. In [23], this compound displayed an LD50 of over 100 mg/kg.
On to `COc1cc2cccc(C(=O)Cn3ccnc3)c2cc1OC.Cl`, for which it took a dose of 79 mg/kg to reach the 50% effect level in data set [26] (ED50). In data set [1], this compound showed an ND50 of over 100 mg/kg. Besides, the PI in data set [7] is recorded as over 1.3.
As to `Cl.c1ccc2c(C3(Cn4ccnc4)OCCO3)cccc2c1`, the ND50 in data set [12] was about 200 mg/kg; in data set [27] it was 28 mg/kg; in [5], over 100 mg/kg; in data set [30], 44 mg/kg. Also, the PI in data set [4] was >4.3 and ~9. Also, the values for the ED50 in data set [28], in data set [29] and in [31] were 22 mg/kg, 23 mg/kg and 7.8 mg/kg, respectively.
